From ChEMBL document CHEMBL4765239, “Discovery of a Novel Highly Selective Histamine H4 Receptor Antagonist for the Treatment of Atopic Dermatitis” (J Med Chem, 2018)

test system: not listed separately; assay: Intrinsic clearance in human liver microsomes at 5 uM incubated upto 30 mins in presence of NADPH by UPLC-UV analysis; assay type: ADME, Microsome; settings: read-out: CLH
Summary of the method: (§1)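 Test compound at 5 µM incubated with pooled CD-1 mouse or human liver microsomes plus 1 mM NADPH. Remaining compound measured by UPLC-UV at 0, 10, 20 and 30 min. CLint derived from the first-order elimination rate constant, normalized to microsomal protein.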

| microsomal CLint at 5 µM [µL/min/mg] | Structure (SMILES) |
| --- | --- |
| 1.63 | CN1CCN(c2nc3nc(C#N)c(Cl)cc3n3cnnc23)CC1 |

test system: not listed separately; assay: Intrinsic clearance in CD1 mouse liver microsomes at 5 uM incubated upto 30 mins in presence of NADPH by UPLC-UV analysis; assay type: ADME, Microsome; settings: read-out: CLH; summary of the method: as §1

| microsomal CLint at 5 µM [µL/min/mg] | Structure (SMILES) |
| --- | --- |
| 0.69 | CN1CCN(c2nc3nc(C#N)c(Cl)cc3n3cnnc23)CC1 |

test system: not listed separately; assay: Basicity constant, pKa of the compound; assay type: physicochemical; settings: not given

| pKa | Structure (SMILES) |
| --- | --- |
| 8.9 | Clc1cnc2nc(N3CCNCC3)c3nncn3c2c1 |

target: Histamine H3 receptor (Homo sapiens, UniProt Q9Y5N1); assay: Displacement of [3H]-N-alpha-methylhistamine from recombinant human histamine H3 receptor expressed in CHO-K1 cell membranes measured after 30 mins by microbeta scintillation counting method; parameters: species or system Cell membrane; settings: not given
Sequence (Q9Y5N1 whole entry): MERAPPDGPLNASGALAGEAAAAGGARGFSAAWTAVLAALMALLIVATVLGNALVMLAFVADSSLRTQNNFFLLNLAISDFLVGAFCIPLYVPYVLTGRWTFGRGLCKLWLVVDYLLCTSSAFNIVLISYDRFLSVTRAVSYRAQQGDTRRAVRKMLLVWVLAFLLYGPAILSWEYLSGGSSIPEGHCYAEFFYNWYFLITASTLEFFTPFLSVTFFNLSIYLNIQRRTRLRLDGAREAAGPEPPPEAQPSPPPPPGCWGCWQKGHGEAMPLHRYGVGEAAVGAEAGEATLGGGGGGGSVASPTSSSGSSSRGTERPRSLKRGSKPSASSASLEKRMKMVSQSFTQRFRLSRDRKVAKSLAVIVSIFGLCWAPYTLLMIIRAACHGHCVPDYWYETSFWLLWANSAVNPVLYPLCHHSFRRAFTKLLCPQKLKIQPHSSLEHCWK
Summary of the method: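 Competitive binding on CHO-K1 membranes expressing human H3R ([3H]Nα-methylhistamine) or mouse H4R ([3H]histamine). Run in 50 mM Tris-HCl pH 7.4 for 30 min at 27 °C, then filtered onto 0.5% PEI-treated glass fiber and washed three times with ice-cold buffer. Bound radioactivity read by liquid scintillation counting.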

| IC50 [µM] | Structure (SMILES) |
| --- | --- |
| 11 | CN1CCCN(c2nc3ncc(Cl)cc3n3cnnc23)CC1 |
| 75 | CN1CCN(c2nc3ncc(Cl)cc3c3ncnn23)CC1 |
| 73 | CN1CCN(c2nc3ncc(Cl)cc3n3nnnc23)CC1 |
| 49 | CN1CCN(c2nc3ncc(Br)cc3n3nnnc23)CC1 |
| 36 | CN1CCN(c2nc3nc(C#N)c(Cl)cc3n3cnnc23)CC1 |

| Structure (SMILES) | IC50 [µM] |
| --- | --- |
| Clc1cnc2nc(N3CCN4CCCC4C3)c3nncn3c2c1 (stereo not given) | 24 |

target: Histamine H4 receptor (Homo sapiens, UniProt Q9H3N8); assay: Displacement of [3H]-histamine from recombinant human histamine H4 receptor expressed in CHO-K1 cell membranes measured after 30 mins by microbeta scintillation counting method; parameters: species or system Cell membrane; settings: not given

| IC50 [µM] | Structure (SMILES) |
| --- | --- |
| 0.065 | CNC1CN(c2nc3ncc(Cl)cc3n3cnnc23)C1 |
| 1.1 | CNC1CN(c2nc3ncc(Cl)cc3c3ncnn23)C1 |
| 2.9 | CN1CCCN(c2nc3ncc(Cl)cc3n3cnnc23)CC1 |
| > 10 | Clc1cnc2nc(N3CCN(C4CC4)CC3)c3nncn3c2c1 |
| 1.2 | CN(C)C1CN(c2nc3ncc(Cl)cc3n3cnnc23)C1 |
| 0.053 | CNC1CN(c2nc3ncc(Cl)cc3n3nnnc23)C1 |
| 4.8 | CN(C)[C@@H]1CCN(c2nc3ncc(Cl)cc3n3cnnc23)C1 |
| 6.3 | N[C@@H]1CCN(c2nc3ncc(Cl)cc3n3cnnc23)C1 |
| 4.1 | CN[C@@H]1CCN(c2nc3ncc(Cl)cc3n3cnnc23)C1 |
| 5.2 | NC1CN(c2nc3ncc(Cl)cc3n3cnnc23)C1 |
| > 10 | Clc1cnc2nc(N3CCCNCC3)c3nncn3c2c1 |

| Structure (SMILES) | IC50 [µM] |
| --- | --- |
| Clc1cnc2nc(N3CC4CCCNC4C3)c3nncn3c2c1 (stereo not given) | > 10 |
| Clc1cnc2nc(N3CCN4CCCC4C3)c3nncn3c2c1 (stereo not given) | 0.052 |

target: T1, 5-hydroxytryptamine receptor 3A (Homo sapiens) (UniProt P46098); assay: Displacement of [3H]BRL 43694 from human recombinant 5-HT3 receptor at 10 uM after 120 mins by scintillation counting analysis relative to control; settings: not given
T1 sequence (whole entry): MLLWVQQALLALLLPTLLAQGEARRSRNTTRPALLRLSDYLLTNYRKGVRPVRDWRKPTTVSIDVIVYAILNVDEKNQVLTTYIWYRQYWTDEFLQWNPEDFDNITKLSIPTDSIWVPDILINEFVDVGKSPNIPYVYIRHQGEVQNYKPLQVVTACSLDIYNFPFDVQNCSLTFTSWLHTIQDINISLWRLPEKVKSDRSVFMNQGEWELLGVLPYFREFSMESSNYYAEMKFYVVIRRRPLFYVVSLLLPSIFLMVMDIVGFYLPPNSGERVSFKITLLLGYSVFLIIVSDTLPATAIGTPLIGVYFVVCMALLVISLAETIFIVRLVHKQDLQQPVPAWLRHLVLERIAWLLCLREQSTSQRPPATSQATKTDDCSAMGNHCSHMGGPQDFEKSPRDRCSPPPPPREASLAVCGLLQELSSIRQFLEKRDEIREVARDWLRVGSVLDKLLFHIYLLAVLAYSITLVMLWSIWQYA

| inhibition [%] | Structure (SMILES) |
| --- | --- |
| 32 | CNC1CN(c2nc3ncc(Cl)cc3c3ncnn23)C1 |
| 18 | CNC1CN(c2nc3ncc(Cl)cc3n3nnnc23)C1 |
| 24.5 | NC1CN(c2nc3ncc(Cl)cc3n3cnnc23)C1 |

same assay, conditions: filed as antagonist

| inhibition [%] | Structure (SMILES) |
| --- | --- |
| 50 | CNC1CN(c2nc3ncc(Cl)cc3n3cnnc23)C1 |
| 96 | CN1CCN(c2nc3ncc(Cl)cc3c3ncnn23)CC1 |
| 85 | CN1CCN(c2nc3ncc(Cl)cc3n3nnnc23)CC1 |
| 89 | CN1CCN(c2nc3ncc(Br)cc3n3nnnc23)CC1 |
| 77.5 | CN(C)C1CN(c2nc3ncc(Cl)cc3n3cnnc23)C1 |
